Data set [1] has as its system Aorta. The data set can be described thus: Vasorelaxant activity in rat thoracic aorta assessed as inhibition of norepinephrine-induced contractions Ca2+-free medium. In kind it is functional, tissue-based.
Data set [2] can be described thus: Toxicity in ip dosed mouse. It is filed as organism-based. As to conditions: in vivo. The method in brief: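 Acute toxicity test in mice with test article given by intraperitoneal injection; read-out was the LD50 (mg/kg).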
The subject of data set [3] is Aorta. In words: Vasorelaxant activity in rat thoracic aorta assessed as relaxation of resting tension.

For the compound `CCCCC1OC(=O)c2cc(Br)ccc21` (stereo not given), in the data set with Aorta [1], the IC50 worked out at 107 µM and the inhibition result is “Dose-dependent effect”. In data set [2], this compound displayed a 50% lethal dose (LD50) of more than 1000 mg/kg.
As to `CCCCC1OC(=O)c2ccccc21` (stereo not drawn) [RAC-3-N-BUTYLPHTHALIDE], the 50% inhibitory concentration (IC50) with Aorta [1] came to 130 µM. The compound also yielded an LD50 in data set [2] of 751 mg/kg.
In the case of `CCCCC1OC(=O)c2cc(F)ccc21` (stereo not given), in the data set with Aorta [1], the IC50 worked out at 132 µM and the inhibition result is “Dose-dependent effect”. In data set [2], this compound showed an LD50 of 593 mg/kg.
`CCCCC1OC(=O)c2ccc(Cl)cc21` (stereo not given): the Activity entry in the data set on Aorta [3] was “Dose-dependent effect”.
On to `CCCCC1OC(=O)c2ccc(Br)cc21` (stereo not given), for which the Activity result in the data set with Aorta [3] was “Dose-dependent effect”.

The values are drawn from ChEMBL document CHEMBL1157855, “Synthesis and biological activity of n-butylphthalide derivatives” (Eur J Med Chem, 2010).
